Test results: ChEMBL document CHEMBL3351280, “Exploration and pharmacokinetic profiling of phenylalanine based carbamates as novel substance p 1-7 analogues” (ACS Med Chem Lett, 2014)
Peptide text beside a SMILES is read from it.

Assays:
[1] = Apparent permeability from apical to basolateral side in human Caco2 cells; format: ADME, cell-based; conditions: Caco-2
Summary of the method: (§1)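 Caco-2 monolayers; apparent permeability coefficients (Papp) calculated from transport rates in the apical-to-basolateral and basolateral-to-apical directions. Efflux ratio is Papp(b–a)/Papp(a–b). Values are given as mean ± SD.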

[2] = Intrinsic clearance in human microsomes; format: ADME, Microsome
[3] = Fraction unbound in rat brain at 10 uM; format: ADME, tissue-based
[4] = molecular target: Cytochrome P450 3A4 (Homo sapiens, UniProt P08684); experiment: Inhibition of CYP3A4 (unknown origin); format: ADME
[5] = Efflux ratio of apparent permeability from basolateral to apical side to apical to basolateral side of human Caco2 cells; format: ADME, cell-based; conditions: Caco-2; summary of the method: as §1
[6] = molecular target: Cytochrome P450 2C9 (Homo sapiens, UniProt P11712); experiment: Inhibition of CYP2C9 (unknown origin); format: ADME
[7] = Intrinsic clearance in rat microsomes; format: ADME, Microsome
[8] = tested on: Plasma; experiment: Drug recovery in human plasma at 10 uM; format: ADME, cell-free
Summary of the method: (§2)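 Human plasma protein binding was measured by equilibrium dialysis. The read-outs were fraction unbound and mass recovery.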

[9] = Fraction unbound in rat plasma at 10 uM; format: ADME, cell-free
[10] = Drug recovery in rat brain at 10 uM; format: ADME, tissue-based; conditions: read-out: Drug recovery
[11] = molecular target: Cytochrome P450 2D6 (Homo sapiens, UniProt P10635); experiment: Inhibition of CYP2D6 (unknown origin); format: ADME
[12] = tested on: Brain; experiment: Unbound brain volume of distribution in rat at 10 uM; format: ADME, tissue-based; conditions: in vivo
[13] = tested on: Plasma; experiment: Drug recovery in rat plasma at 10 uM; format: ADME, cell-free
[14] = tested on: Hepatocyte; experiment: Intrinsic clearance in rat hepatocytes; format: ADME, cell-based
[15] = molecular target: T1, Cytochrome P450 1A2 (Homo sapiens, UniProt P05177); experiment: Inhibition of CYP1A2 (unknown origin); format: ADME
T1 sequence (P05177 whole entry): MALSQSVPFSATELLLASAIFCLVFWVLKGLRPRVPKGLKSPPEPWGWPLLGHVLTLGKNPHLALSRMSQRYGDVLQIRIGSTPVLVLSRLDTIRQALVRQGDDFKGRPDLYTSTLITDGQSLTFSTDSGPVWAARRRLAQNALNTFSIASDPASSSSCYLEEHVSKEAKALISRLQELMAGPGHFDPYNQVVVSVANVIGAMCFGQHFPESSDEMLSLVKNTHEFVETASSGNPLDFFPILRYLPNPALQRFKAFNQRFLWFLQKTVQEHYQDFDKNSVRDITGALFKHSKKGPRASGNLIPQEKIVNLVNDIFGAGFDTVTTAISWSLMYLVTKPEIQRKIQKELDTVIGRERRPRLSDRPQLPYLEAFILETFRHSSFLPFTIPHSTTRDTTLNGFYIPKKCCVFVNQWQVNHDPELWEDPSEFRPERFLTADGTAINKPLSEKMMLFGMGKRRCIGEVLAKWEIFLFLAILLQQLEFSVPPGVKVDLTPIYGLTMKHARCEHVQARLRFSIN

[16] = Fraction unbound in human plasma at 10 uM; format: ADME, cell-free; summary of the method: as §2
[17] = tested on: PepT1; experiment: in vitro; conditions: chinese hamster, CHO-PepT1 cells and CHO-K1 cells
[18] = Half life in human plasma at 25 uM; format: ADME, cell-free
[19] = Half life in rat plasma at 25 uM; format: ADME, cell-free
[20] = molecular target: T2, Solute carrier family 15 member 1 (Homo sapiens, UniProt P46059); experiment: Drug uptake in CHO-PepT1 cells expressing PepT1 (unknown origin) assessed as transporter mediated uptake at 25 uM; format: ADME, cell-based, Cricetulus griseus; conditions: chinese hamster, cho-pept1, 25 µM
T2 sequence (P46059 whole entry): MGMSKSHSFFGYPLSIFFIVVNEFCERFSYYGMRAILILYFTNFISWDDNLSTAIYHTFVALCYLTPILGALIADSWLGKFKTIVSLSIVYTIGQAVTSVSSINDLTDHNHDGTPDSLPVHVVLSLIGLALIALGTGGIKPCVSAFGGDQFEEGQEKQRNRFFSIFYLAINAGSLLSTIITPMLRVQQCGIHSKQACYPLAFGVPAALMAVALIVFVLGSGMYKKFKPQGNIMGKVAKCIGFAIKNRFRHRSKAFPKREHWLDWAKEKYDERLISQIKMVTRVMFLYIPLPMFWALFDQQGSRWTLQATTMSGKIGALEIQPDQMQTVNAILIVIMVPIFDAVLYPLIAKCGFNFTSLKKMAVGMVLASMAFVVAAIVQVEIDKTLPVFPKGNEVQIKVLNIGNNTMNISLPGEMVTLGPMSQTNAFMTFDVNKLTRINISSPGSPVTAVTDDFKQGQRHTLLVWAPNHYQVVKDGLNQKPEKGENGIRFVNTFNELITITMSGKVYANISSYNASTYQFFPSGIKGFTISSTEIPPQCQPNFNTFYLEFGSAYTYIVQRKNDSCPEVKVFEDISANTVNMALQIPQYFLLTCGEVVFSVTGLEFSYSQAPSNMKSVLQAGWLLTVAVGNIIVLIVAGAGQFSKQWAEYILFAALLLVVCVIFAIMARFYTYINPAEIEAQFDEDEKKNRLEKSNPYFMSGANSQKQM

[21] = Drug uptake in CHOK1 cells at 25 uM; format: ADME, cell-based, Cricetulus griseus; conditions: chinese hamster, cho-k1, 25 µM
[22] = Intrinsic clearance in human liver microsomes at 25 uM; format: ADME; conditions: read-out: CLH
[23] = in vitro; conditions: human, Caco-2
[24] = in vitro; conditions: human, Caco-2; remark: listed apart in the source
[25] = in vitro; conditions: human, Caco-2; remark: listed apart in the source
[26] = Drug uptake in CHOK1 cells at 100 uM; format: ADME, cell-based, Cricetulus griseus; conditions: chinese hamster, cho-k1, 100 µM
Summary of the method: (§3)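 Uptake was measured in CHO-PepT1 cells, which are stably transfected with PepT1, and in CHO-K1 cells as the control. It is expressed as pmol/mg protein/min. […] A PepT1/K1 uptake ratio above 1 was taken to indicate a PepT1 substrate. Values are mean ± SD.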

[27] = Intrinsic clearance in human liver microsomes at 100 uM; format: ADME; conditions: read-out: CLH
[28] = molecular target: T2, Solute carrier family 15 member 1; experiment: Drug uptake in CHO-PepT1 cells expressing PepT1 (unknown origin) assessed as transporter mediated uptake at 100 uM; format: ADME, cell-based, Cricetulus griseus; conditions: chinese hamster, cho-pept1, 100 µM; summary of the method: as §3
[29] = Apparent permeability from apical to basolateral side in human Caco2 cells at 100 uM; format: ADME, cell-based; conditions: Caco-2
Summary of the method: as §1, with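 “Papp(b–a)/Papp(a–b). The test concentration was 100 μM, or 25 μM for poorly soluble compounds after further dilution.” for “Papp(b–a)/Papp(a–b).”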

[30] = Apparent permeability from basolateral to apical side in human Caco2 cells at 100 uM; format: ADME, cell-based; conditions: Caco-2
Summary of the method: as §1, with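 “Papp(b–a)/Papp(a–b). The test concentration was 100 μM, or 25 μM for poorly soluble compounds after further dilution.” for “Papp(b–a)/Papp(a–b).”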

[31] = Half life in rat plasma at 100 uM; format: ADME, cell-free
[32] = Half life in human plasma at 100 uM; format: ADME, cell-free

Cytochrome P450 3A4, sequence (P08684 whole entry): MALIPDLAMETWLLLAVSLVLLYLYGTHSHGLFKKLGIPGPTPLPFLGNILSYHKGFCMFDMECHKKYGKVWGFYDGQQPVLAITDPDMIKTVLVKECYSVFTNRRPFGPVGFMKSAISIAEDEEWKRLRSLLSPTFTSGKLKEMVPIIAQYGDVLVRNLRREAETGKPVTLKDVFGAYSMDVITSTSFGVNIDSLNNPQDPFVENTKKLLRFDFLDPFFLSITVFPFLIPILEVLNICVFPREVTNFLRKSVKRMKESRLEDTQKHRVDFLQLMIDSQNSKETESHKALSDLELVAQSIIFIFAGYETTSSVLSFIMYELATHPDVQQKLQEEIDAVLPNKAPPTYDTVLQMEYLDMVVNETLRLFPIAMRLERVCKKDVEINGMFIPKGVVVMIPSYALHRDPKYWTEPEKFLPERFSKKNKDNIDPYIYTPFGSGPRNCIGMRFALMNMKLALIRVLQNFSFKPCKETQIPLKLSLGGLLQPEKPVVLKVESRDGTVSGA
Cytochrome P450 2C9, sequence (P11712 whole entry): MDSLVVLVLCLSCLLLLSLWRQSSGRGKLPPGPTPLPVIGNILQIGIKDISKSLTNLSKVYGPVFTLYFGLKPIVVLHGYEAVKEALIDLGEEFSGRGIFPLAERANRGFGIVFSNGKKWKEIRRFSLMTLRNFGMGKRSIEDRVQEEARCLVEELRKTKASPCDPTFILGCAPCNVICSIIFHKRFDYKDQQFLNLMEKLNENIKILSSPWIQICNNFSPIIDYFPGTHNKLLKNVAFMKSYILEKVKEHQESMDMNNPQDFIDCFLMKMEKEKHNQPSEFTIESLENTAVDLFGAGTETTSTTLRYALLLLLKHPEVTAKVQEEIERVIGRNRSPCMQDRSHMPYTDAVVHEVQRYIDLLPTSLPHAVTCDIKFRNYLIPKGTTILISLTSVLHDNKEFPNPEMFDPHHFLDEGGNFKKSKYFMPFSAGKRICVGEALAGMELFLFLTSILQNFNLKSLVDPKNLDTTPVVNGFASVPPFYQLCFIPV
Cytochrome P450 2D6, sequence (P10635 whole entry): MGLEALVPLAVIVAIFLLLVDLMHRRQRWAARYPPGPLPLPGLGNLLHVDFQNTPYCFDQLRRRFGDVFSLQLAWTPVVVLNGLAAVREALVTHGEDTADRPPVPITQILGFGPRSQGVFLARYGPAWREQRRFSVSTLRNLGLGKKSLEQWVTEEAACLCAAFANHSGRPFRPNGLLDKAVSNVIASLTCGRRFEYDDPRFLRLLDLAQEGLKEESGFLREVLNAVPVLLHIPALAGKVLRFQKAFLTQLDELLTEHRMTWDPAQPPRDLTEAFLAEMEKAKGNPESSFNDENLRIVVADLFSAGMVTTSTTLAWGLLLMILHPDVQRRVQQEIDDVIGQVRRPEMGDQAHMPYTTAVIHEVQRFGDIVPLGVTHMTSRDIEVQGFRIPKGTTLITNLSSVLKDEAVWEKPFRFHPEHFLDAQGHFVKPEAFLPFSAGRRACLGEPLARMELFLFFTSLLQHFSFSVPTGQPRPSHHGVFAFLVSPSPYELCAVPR

Drug recovery [8]	Drug recovery [13]	half-life at 25 µM [18]	half-life at 25 µM [19]	Drug uptake [20]	Drug uptake [21]	microsomal CLint at 25 µM [22]	Papp A→B at 25 µM [23]	Papp B→A at 25 µM [25]	SMILES	other results
> 65%	> 70%								NC(=O)[C@H](Cc1ccccc1)NC(=O)OCc1ccccc1	Papp A→B [1]: 31 ×10⁻⁶ cm/s; microsomal CLint [2]: 22.6 µL/min/mg; fraction unbound at 10 µM [3]: 0.17; INH [4]: > 20 µM; efflux ratio [5]: 1; INH [6]: > 20 µM; microsomal CLint [7]: 21.2 µL/min/mg; fraction unbound at 10 µM [9]: 0.18; recovery at 10 µM [10]: > 95%; INH [11]: > 20 µM; Vdu [12]: 6 mL/g; CLH [14]: 39.4 µL/min/mg; INH [15]: > 20 µM; fraction unbound at 10 µM [16]: 0.19
> 95%	> 95%								NC(=O)[C@@H]1[C@H](c2ccccc2)CCN1C(=O)[C@@H](N)Cc1ccccc1	recovery at 10 µM [10]: > 95%; Vdu [12]: 3.4 mL/g
		6.6 h	8.7 h	4 pmol/min/mg	4 pmol/min/mg	11 µL/min/mg	52 ×10⁻⁶ cm/s	62 ×10⁻⁶ cm/s	N#CNC(=O)[C@H](Cc1ccccc1)NC(=O)OCc1ccccc1	uptake ratio at 25 µM [17]: 1; efflux ratio at 25 µM [24]: 1.2
									CS(=O)(=O)NC(=O)[C@H](Cc1ccccc1)NC(=O)OCc1ccccc1	Drug uptake [26]: 77 pmol/min/mg; microsomal CLint at 100 µM [27]: 17 µL/min/mg; Drug uptake [28]: 90 pmol/min/mg; Papp A→B at 100 µM [29]: 6 ×10⁻⁶ cm/s; Papp B→A at 100 µM [30]: 3 ×10⁻⁶ cm/s; half-life at 100 µM [31]: 6.9 h; half-life at 100 µM [32]: 26.7 h
		7.9 h	0.06 h	5 pmol/min/mg	4 pmol/min/mg	23 µL/min/mg	60 ×10⁻⁶ cm/s	45 ×10⁻⁶ cm/s	O=C(N[C@@H](Cc1ccccc1)C(=O)NO)OCc1ccccc1	
		9.9 h	0.31 h	127 pmol/min/mg	156 pmol/min/mg	65 µL/min/mg	11 ×10⁻⁶ cm/s	14 ×10⁻⁶ cm/s	O=C(N[C@@H](Cc1ccccc1)C(=O)NNC(=O)c1ccccc1)OCc1ccccc1	uptake ratio at 25 µM [17]: 0.8; efflux ratio at 25 µM [24]: 1.3
		11.2 h	8.7 h	1082 pmol/min/mg	1128 pmol/min/mg	287 µL/min/mg			O=C(N[C@@H](Cc1ccccc1)c1nnc(-c2ccccc2)o1)OCc1ccccc1	
22%	1%								NC(=O)[C@H](Cc1ccccc1)NC(=O)[C@@H](N)Cc1ccccc1 (H-Phe-Phe-NH2)	microsomal CLint [2]: 97.3 µL/min/mg; microsomal CLint [7]: 103 µL/min/mg
